From ChEMBL document CHEMBL4138195, “Discovery of novel propargylamine-modified 4-aminoalkyl imidazole substituted pyrimidinylthiourea derivatives as multifunctional agents for the treatment of Alzheimer's disease” (Eur J Med Chem, 2018)
Activity calls are given as the source filed them. The calls are words filed in the database; no cut-off is given here.

Experiments:
[1] = molecular target: Amyloid-beta precursor protein (Homo sapiens) (UniProt P05067); assay: Inhibition of amyloid beta (1 to 42) peptide (unknown origin) self aggregation-induced cytotoxicity in E17 Sprague-Dawley rat primary cortical neurons assessed as neuroprotective activity by measuring increase in cell viability at 1 uM after 24 hrs by MTT assay
How it was run: (§1)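 Rat E17 primary cortical neurons after 9 days in culture. Aβ1-42 samples, prepared as for the dot blot (± Cu2+, ± compound), added to the cultures at 1 µM for 24 h. Viability by MTT, normalized to the vehicle group. EGCG and clioquinol as positive controls.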

[2] = molecular target: T1, Amine oxidase [flavin-containing] B (Homo sapiens, UniProt P27338)
T1 sequence (P27338 whole entry): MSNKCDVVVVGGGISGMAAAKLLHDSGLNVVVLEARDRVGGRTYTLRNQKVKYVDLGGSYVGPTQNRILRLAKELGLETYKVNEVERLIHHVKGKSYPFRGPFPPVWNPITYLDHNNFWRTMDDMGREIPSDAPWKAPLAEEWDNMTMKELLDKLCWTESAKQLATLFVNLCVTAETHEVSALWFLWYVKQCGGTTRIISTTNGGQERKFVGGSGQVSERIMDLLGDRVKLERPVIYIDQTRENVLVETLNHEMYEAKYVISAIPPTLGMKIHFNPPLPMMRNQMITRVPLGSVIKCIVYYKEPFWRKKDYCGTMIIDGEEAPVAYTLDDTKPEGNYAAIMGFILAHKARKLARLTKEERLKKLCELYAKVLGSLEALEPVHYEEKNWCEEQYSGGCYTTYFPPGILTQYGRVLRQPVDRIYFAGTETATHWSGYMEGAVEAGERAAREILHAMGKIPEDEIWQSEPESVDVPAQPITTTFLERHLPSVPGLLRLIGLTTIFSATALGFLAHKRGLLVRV

[3] = molecular target: Amyloid-beta precursor protein (Homo sapiens) (UniProt P05067); assay: Inhibition of amyloid beta (1 to 42) (unknown origin) self aggregation at 50 uM incubated at 37 degC for 24 hrs by dot immunoblot assay
How it was run: (§2)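 Aβ1-42 (2000 µM stock in 1% ammonium hydroxide) diluted in […], pH 6.6. Peptide 25 µM ± Cu(II) 25 µM ± compound 50 µM, incubated 37 °C for 24 h. Samples spotted on nitrocellulose, blocked in 5% milk, probed overnight at 4 °C with A11 (oligomers) or 6E10 (total Aβ), HRP secondary, densitometry. N = 4, mean ± SEM; EGCG control.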

[4] = molecular target: T2, Acetylcholinesterase (Rattus norvegicus, UniProt P37136); assay: Inhibition of AChE in rat cortex homogenate using acetylthiocholine iodide as substrate after 20 mins by Ellman's method
T2 sequence (P37136 whole entry): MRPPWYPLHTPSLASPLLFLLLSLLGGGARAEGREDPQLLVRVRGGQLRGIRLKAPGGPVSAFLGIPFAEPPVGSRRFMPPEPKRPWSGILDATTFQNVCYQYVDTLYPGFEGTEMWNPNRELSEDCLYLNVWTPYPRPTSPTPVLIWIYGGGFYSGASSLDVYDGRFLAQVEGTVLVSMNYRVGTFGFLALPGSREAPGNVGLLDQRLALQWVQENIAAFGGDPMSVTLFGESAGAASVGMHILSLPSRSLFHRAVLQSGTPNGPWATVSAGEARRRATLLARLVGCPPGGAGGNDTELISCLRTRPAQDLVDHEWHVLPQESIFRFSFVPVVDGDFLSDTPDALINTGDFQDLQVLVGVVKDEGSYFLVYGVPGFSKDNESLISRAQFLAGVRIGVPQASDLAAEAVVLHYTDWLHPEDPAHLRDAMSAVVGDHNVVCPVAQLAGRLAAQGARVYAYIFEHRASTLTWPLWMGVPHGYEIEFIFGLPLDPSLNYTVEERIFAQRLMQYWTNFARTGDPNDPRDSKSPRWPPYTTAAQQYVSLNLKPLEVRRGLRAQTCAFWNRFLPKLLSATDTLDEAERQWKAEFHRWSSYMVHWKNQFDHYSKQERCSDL

[5] = Inhibition of Cu2+-mediated amyloid beta (1 to 42) (unknown origin) aggregation at 50 uM after 24 hrs by dot blot assay
[6] = in vitro; conditions: PAMPA
[7] = molecular target: Butyrylcholinesterase (Rattus norvegicus, UniProt Q9JKC1); assay: Inhibition of BuChE in rat serum using butyrylthiocholine iodide as substrate after 20 mins by Ellman's method
[8] = Antioxidant activity assessed as inhibition of Cu2+-mediated redox cycling induced hydroxyl radicals generation at 15 uM in presence of ascorbate by fluorescence assay
How it was run: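 Hydroxyl radicals from Cu(II) (5 µM) and ascorbate (150 µM), with deferoxamine 1 µM, in PBS (20 mM, 100 mM NaCl, pH 7.4, 0.1% methanol). Ligand at 15 µM, with EDTA as positive control. Conversion of coumarin-3-carboxylic acid (50 µM) to fluorescent 7-hydroxy-CCA followed at 37 °C (ex 395/em 450 nm). Run in triplicate.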

[9] = organism: Homo sapiens; assay: Selectivity index, ratio of IC50 for recombinant human MAOA to IC50 for recombinant human MAOB
How it was run: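 Recombinant human MAO-A (12.5 µg/mL) or MAO-B (75 µg/mL) preincubated 15 min at 37 °C with compound (diluted from 10 mM DMSO stock in 50 mM KH2PO4, pH 7.4). Amplex Red working solution added: 2 mM p-tyramine (MAO-A) or benzylamine (MAO-B), 2 U/mL HRP. After 15 min at 37 °C, fluorescence read (ex 545/em 590), background from enzyme-free wells subtracted.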

[10] = Inhibition of Cu2+-induced amyloid beta (1 to 42 residues) (unknown origin) aggregation at 50 uM incubated at 37 degC for 24 hrs by dot immunoblot assay; how it was run: as §2
[11] = system: Mus musculus; assay: Reversal of scopolamine-induced dementia in ICR mouse assessed as decrease in escape latency time at 30 mg/kg, po administered 40 mins prior to scopolamine-challenge by water maze test; format: functional, organism-based
How it was run: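 Test compound as HCl salt, 30 mg/kg intragastric, given 40 min before scopolamine (4.5 mg/kg i.p.), which was given 20 min before the water maze. Escape latency and errors (entries into no-exit paths) recorded; mean ± SEM.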

[12] = Inhibition of Cu2+-mediated amyloid beta (1 to 42) (unknown origin) aggregation at 50 uM after 24 hrs by dot blot assay; how it was run: as §2
[13] = Inhibition of Cu2+-mediated amyloid beta (1 to 42) peptide-induced cytotoxicity in E17 Sprague-Dawley rat primary cortical neurons assessed as neuroprotective activity by measuring increase in cell viability at 1 uM after 24 hrs by MTT assay; how it was run: as §1
[14] = Metal chelating activity assessed as compound-Zn2+ complex formation at 40 uM in presence of ZnCl2 after 30 mins by UV-visible spectrophotometric analysis
How it was run: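 UV–vis spectra (200–500 nm) of compound at 40 µM final, alone or with CuCl2, FeSO4, FeCl3 or ZnCl2 (20 µM final), after 30 min in 20 mM HEPES, 150 mM NaCl, pH 7.4, at room temperature.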

Sequence of Amyloid-beta precursor protein (Homo sapiens) (P05067 whole entry): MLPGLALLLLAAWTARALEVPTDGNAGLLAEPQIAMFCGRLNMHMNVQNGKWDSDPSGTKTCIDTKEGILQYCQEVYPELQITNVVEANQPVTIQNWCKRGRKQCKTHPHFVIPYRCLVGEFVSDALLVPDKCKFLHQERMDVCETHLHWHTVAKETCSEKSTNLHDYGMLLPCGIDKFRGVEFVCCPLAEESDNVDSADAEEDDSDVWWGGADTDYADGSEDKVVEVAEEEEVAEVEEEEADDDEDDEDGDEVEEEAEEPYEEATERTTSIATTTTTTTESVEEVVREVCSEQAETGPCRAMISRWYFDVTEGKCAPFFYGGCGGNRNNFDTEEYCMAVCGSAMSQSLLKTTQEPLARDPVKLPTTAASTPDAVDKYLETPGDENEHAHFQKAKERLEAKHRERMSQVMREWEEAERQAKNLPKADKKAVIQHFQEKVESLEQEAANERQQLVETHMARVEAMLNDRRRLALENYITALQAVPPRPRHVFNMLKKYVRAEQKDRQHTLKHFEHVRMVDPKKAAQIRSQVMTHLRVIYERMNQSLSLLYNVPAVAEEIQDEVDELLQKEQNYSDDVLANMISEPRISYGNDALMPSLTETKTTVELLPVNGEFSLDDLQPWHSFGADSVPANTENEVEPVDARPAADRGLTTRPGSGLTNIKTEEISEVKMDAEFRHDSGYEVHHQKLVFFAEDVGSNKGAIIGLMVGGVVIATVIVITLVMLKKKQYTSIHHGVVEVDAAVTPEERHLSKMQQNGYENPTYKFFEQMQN
Sequence of Butyrylcholinesterase (Q9JKC1 whole entry): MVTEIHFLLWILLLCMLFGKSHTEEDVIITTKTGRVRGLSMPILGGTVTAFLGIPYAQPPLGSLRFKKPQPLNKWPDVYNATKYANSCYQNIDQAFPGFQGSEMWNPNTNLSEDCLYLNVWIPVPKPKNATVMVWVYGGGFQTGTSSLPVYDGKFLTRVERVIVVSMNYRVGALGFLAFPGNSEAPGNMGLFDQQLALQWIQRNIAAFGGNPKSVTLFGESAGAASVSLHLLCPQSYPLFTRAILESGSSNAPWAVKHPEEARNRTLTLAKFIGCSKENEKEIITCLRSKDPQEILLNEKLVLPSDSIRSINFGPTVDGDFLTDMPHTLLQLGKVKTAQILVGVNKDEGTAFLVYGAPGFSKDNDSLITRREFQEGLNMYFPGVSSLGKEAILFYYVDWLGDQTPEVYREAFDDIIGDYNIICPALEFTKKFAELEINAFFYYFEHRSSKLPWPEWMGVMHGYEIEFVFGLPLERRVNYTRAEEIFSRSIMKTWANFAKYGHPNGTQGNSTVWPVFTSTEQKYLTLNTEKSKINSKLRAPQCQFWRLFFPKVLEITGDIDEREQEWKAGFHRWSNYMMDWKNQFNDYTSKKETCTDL

SMILES: C#CCN(C)Cc1cn(-c2cc(NC(=S)NCC)ncn2)cn1
- Activity [1]: inactive
- IC50 [2]: 1430 nM
- inhibition [3]: inactive
- IC50 [4]: 324 nM
- inhibition [5]: Active
- Papp at 12 h, 100 ug/ml [6]: 3.16 ×10⁻⁶ cm/s
- IC50 [7]: > 40000 nM
- Activity [8]: Active
- Ratio IC50 [9]: > 35
- inhibition [10]: Active
- Activity [11]: Active
- inhibition [12]: Active
- Activity [13]: Active
- Activity [14]: inactive
